Source: PubChem BioAssay
The list is not random: actives were taken first. Their share in the collection is about 2.1%.
VIM-2 inh – blocks Pseudomonas aeruginosa VIM-2 metallo-beta-lactamase. inhibition, % at 5.6 µM. hit rate 0.89% among 290,000. purified VIM-2, nitrocefin hydrolysis, epi-absorbance fluorescence;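 active = inhibition above the mean of all tested compounds plus 3 SD, cutoff set per screening run, cut at about 7.5% in these data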;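 note: red hydrolysis product quenches plate fluorescence so inhibitors raise well fluorescence; 0% = enzyme with DMSO and 100% = DMSO without enzyme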
HCV NS3 hel inh – inhibitors of Hepatitis C virus NS3 helicase | NS3 helicase DNA unwinding, Cy5 molecular beacon fluorescence | inhibition, % at 10.9 µM | hit rate 0.56% among 290,000;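 active = inhibition above the mean of all tested compounds plus 3 SD, set per campaign, cut at about 35% in these data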;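 note: 0% = DMSO wells and 100% = thioflavine S control wells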
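System: Hepatitis C virus NS3 helicase domain fragment enzyme | Reagent: Annealed dual-labelled DNA beacon duplex, ATP-started | Compound dosing: 10.9 µM single point, 0.8% DMSO | Incubation: 1 h reaction at 25 °C, ATP-initiated | Technique: Cy5 fluorescence | Evaluation: Percent inhibition from t60/t0 fluorescence ratio | Benchmarks: Low DMSO, high thioflavine S at 110 µM | Replication: Singlicate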
IMP-1 inhibitor – inhibitors of Pseudomonas aeruginosa IMP-1 metallo-beta-lactamase | purified IMP-1, nitrocefin hydrolysis, epi-absorbance fluorescence | inhibition, % at 5.6 µM | hit rate 0.45% among 290,000 | AID 1556;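 active = inhibition above the mean plus 3 SD of all compounds in the same screening run, cut at about 4.5% in these data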;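 note: 0% = IMP-1 with DMSO and 100% = DMSO wells lacking enzyme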
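System: Purified recombinant IMP-1 metallo-beta-lactamase enzyme | Measured by: Fluorescence quenching readout, ex 480/em 530 nm | Replication: Singlicate | Incubation: 15 min preincubation plus 25 min reaction at 25 °C | Evaluation: Percent inhibition from optical density relative to buffer-blank wells | Benchmarks: DMSO with and without IMP-1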
DNA FID counter-1 – counter-screen for HCV NS3 helicase inhibitors: DNA intercalator displacement | DNA fluorescent intercalator displacement, fluorescence | inhibition, % at 7.9 µM | hit rate 0.17% among 290,000 | AID 1845;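 note: 0% = vehicle and 100% = reference compound; higher means more ethidium bromide displaced from hairpin DNA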
SUMO HTRF inh – SUMOylation inhibition | P63279 | HTRF SUMOylation assay, SAE1/SAE2 + UBC9, in vitro | inhibition, % at 35 µM | hit rate 0.36% among 290,000 | AID 2006; in the data active = inhibition above about 50%, passing the limit was not always enough
Target sequence (P63279 whole entry, looked up): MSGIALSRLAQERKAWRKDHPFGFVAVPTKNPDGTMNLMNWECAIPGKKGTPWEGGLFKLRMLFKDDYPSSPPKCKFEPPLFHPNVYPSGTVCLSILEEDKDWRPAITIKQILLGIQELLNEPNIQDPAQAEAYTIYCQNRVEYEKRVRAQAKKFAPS
NS3 helicase cf – HCV NS3 helicase inhibition, confirmation assay. shares compounds with HCV NS3 hel inh. NS3 helicase DNA unwinding, Cy5 molecular beacon fluorescence. inhibition, % at 10.9 µM. hit rate 31% among 1,600. AID 1943;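 active = inhibition above the mean of all tested compounds plus 3 SD, cutoff set per campaign, cut at about 36% in these data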
DNA FID counter-2 – counter-screen for HCV NS3 helicase inhibitors: DNA intercalator displacement. shares compounds with HCV NS3 hel inh. DNA fluorescent intercalator displacement, fluorescence. inhibition, % at 7.9 µM. hit rate 4% among 1,600. AID 1945;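 note: 0% = vehicle and 100% = reference compound; higher means more displacement of ethidium bromide from the DNA hairpin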
DNA FID DR – DNA intercalator displacement in dose response; shares compounds with HCV NS3 hel inh; fluorescent intercalator displacement from DNA, fluorescence; IC50, µM; 120 tested, under 10 active; AID 2172; call rule not given here
Starred values were filed as active, the others as inactive; / = not tested or not shown. Cut-off read from the data, not from the text of the source, unless noted: active = inhibition above about 37%; inactive = the rest.

SMILES	VIM-2 inh	HCV NS3 hel inh	IMP-1 inhibitor	DNA FID counter-1	SUMO HTRF inh	NS3 helicase cf	DNA FID counter-2	others
Cc1ccc(C(=O)N/C(=C/c2ccco2)C(=O)N2CCC(C)CC2)cc1	-6.0	46.6*	-1.8	-35.3	-6.7	-18.7	-32.3
COCCNC(=O)c1nn2c(C(F)(F)F)cc(-c3ccccc3)nc2c1Cl	4.0	-5.9	-0.7	-5.9	16.2	/	/
Cc1ccc(-n2nc3c(=O)n(C(C)C(=O)NCc4ccc(Cl)cc4)nc(C)c3c2C)cc1 (stereo not given)	-1.2	1.4	-2.1	-54.5	-4.4	/	/
CCCCCOc1ccc(/C=c2\sc3nc(=O)c(-c4ccccc4)nn3c2=O)cc1OC	-2.6	43.0*	-2.2	-23.9	19.7	72.0*	-20.2	DNA FID DR=>79.4
O=C(Nc1ccc2oc(-c3ccccc3F)nc2c1)c1cncc(Br)c1	-1.2	-0.5	-1.6	-3.4	-8.4	/	/
Nc1nonc1-n1nnc(C(=O)N/N=C/c2ccc(OCc3ccccc3)cc2)c1CNc1ccccc1	-6.7	6.0	-1.7	-19.9	20.2	/	/
O=C1/C(=C\c2ccc(O)c(O)c2)SC(=S)N1Cc1ccccc1	-0.9	69.0*	1.2	35.5	40.3	59.4*	51.5*
COc1cc(/C=C2/C(=O)NN(c3cccc(C)c3)C2=O)ccc1OC(=O)c1ccco1	-3.8	40.0*	-2.5	-11.3	2.9	33.0	2.7
O=C(CN(c1ccccc1Cl)S(=O)(=O)c1ccccc1)NCc1ccccc1	-2.6	6.0	-1.3	-21.6	5.1	/	/
C#CCOc1ccc(/C=C2/C(=O)NN(c3ccc(F)cc3)C2=O)cc1OC	-4.5	38.5*	-0.6	-13.1	-5.9	7.3	18.6
O=C(Nc1cc(-c2ccccc2)sc1C(=O)O)c1cccc(F)c1	0.1	38.7*	1.9	13.7	4.0	45.6*	18.4
Nc1c(C(=O)Nc2ccccc2)sc2nc(-c3ccco3)ccc12	2.6	82.5*	0.8	-0.4	58.5*	14.5	5.7
COc1cnc(-c2ccccn2)nc1N(C)C	2.4	8.9	-2.2	-4.9	-33.9	/	/
COC(=O)c1ccc(NC(=O)CCS(=O)(=O)c2ccc3c(c2)NC(=O)C(C)S3)cc1 (stereo not given)	-3.3	-4.8	-3.6	-23.5	12.7	/	/
COc1cccc(C2NC(=O)NC(C)=C2C(=O)OCC2CCCCC2)c1 (stereo not given)	-2.5	1.2	-2.1	-32.8	7.5	/	/
C(=N\Nc1nc(-c2ccccc2)cs1)/c1ccco1	-0.6	33.7	-0.6	-7.6	23.6	/	/
Cc1ccc(C(=O)N/C(=C/c2ccco2)C(=O)NCc2ccco2)cc1	-0.6	37.4*	1.8	-18.7	19.2	1.4	9.4
CC(C)(Oc1ccc(-c2ccco2)cc1)C(=O)O	-0.4	41.1*	-0.1	-25.5	23.4	30.1	3.5
COC(=O)Cn1c2nc3ccccc3nc2c2cccc(C)c21	1.3	1.2	-2.0	-21.1	-8.5	/	/
Nc1ccc(O)cc1C(=O)OCC(=O)c1ccc(C2CCCCC2)cc1	-4.8	59.1*	-1.6	-11.9	65.2	-1.4	16.1
COc1ccc(OC)c(NC(=O)Nc2nnc(N3CCCCC3C)s2)c1 (stereo not given)	0.7	38.6*	0.6	-19.8	12.9	-6.6	-13.4
CCCCCCCCCc1nc2sc3c(c2c(=O)n1NC(=O)c1ccc([N+](=O)[O-])cc1)CC(C)(C)OC3	-0.1	1.7	-1.5	-5.3	-9.8	/	/
O=C(NC1C2CC3CC(C2)CC1C3)c1ccc(Br)o1 (stereo not given)	-0.8	12.7	0.3	-24.9	10.2	/	/
CN(C)S(=O)(=O)NCCNC(=O)c1cc(OCC(F)(F)F)ccc1OCC(F)(F)F	-1.5	-4.1	-3.8	-5.4	0.1	/	/
CC(C)c1ccc(CNCCCSc2ncccn2)cc1	0.7	-23.4	0.2	10.6	0.6	/	/
SMILES	VIM-2 inh	HCV NS3 hel inh	IMP-1 inhibitor	DNA FID counter-1	SUMO HTRF inh	NS3 helicase cf	DNA FID counter-2	others
O=C1OC(c2ccc(F)cc2)=C/C1=C\c1ccc([N+](=O)[O-])o1	-3.4	44.5*	-1.4	-20.2	51.5*	42.2*	19.3
Cc1cc(F)ccc1S(=O)(=O)Nc1ncnc2sc3c(c12)CCC3	-2.6	39.4*	-6.2	-27.9	6.3	13.9	-11.6
Cc1cc(NS(=O)(=O)c2ccc(NC(=O)CCCOc3cccc(C)c3C)cc2)no1	-1.8	-15.7	-5.0	-59.8	16.3	/	/
COc1cccc(C(=O)NCC(=O)N/N=C/c2ccc3c(c2)OCO3)c1	0.6	3.0	-0.3	-6.0	0.2	/	/
CCCOc1ccc(/C=c2\sc3nc(-c4ccco4)nn3c2=O)cc1OCC	-2.6	42.3*	-0.6	-18.9	2.3	-12.4	-2.1
Cc1ccc(Cl)cc1NC(=O)CCN1C(=O)C2C3CCC(C3)C2C1=O (stereo not given)	-2.9	3.2	-3.5	1.3	8.0	/	/
CCCCCCCCCc1nc2sc3c(c2c(=O)n1NC(=O)c1ccccc1[N+](=O)[O-])CC(C)(C)OC3	-5.1	37.4*	-0.8	-12.6	-28.3	50.1*	3.6	DNA FID DR=>79.4
CCOc1ccc(OCC)c(NC(=O)C2CCN(S(=O)(=O)c3cccc4nonc34)CC2)c1	-3.9	-6.3	-3.2	-2.6	11.9	/	/
CCOC(=O)C1=NN(C(=O)c2ccccc2)C(O)(c2ccc(C)cc2)C1 (stereo not given)	-0.1	44.4*	-3.3	-18.8	-14.9	-8.5	-8.0
Cn1c(SCC(=O)c2cc3ccccc3o2)nnc1-c1ccccc1	-4.8	1.6	-2.3	-15.5	-2.9	/	/
Cc1nc2ccccn2c1C(=O)N/N=C/c1ccc2c(c1)OCO2	-1.3	40.1*	-1.2	-13.6	-7.6	-10.9	2.7
CCOC(=O)c1cnc2c(C)cc(C)cc2c1NCCCN1CCOCC1	9.6*	41.3*	0.3	71.5*	-0.6	-0.4	77.5*
O=C1c2ccc([N+](=O)[O-])cc2NC(c2ccco2)N1/N=C/c1ccco1 (stereo not given)	-3.5	41.7*	-0.5	-3.0	18.3	-4.6	20.9
CCOC(=O)C1CCN(C(=O)c2ccc3nc(-c4ccc(OC)cc4)c(-c4ccc(OC)cc4)nc3c2)CC1	-1.3	-23.1	-2.1	-52.2	/	/	/
Nc1nc(-c2cc(O)ccc2[N+](=O)[O-])cc(-c2ccccc2)c1[N+](=O)[O-]	-2.1	96.2*	-2.1	24.9	97.9*	19.2	45.3*
S=C(NCC1CCCO1)N1CCc2ccccc2C1 (stereo not given)	-0.3	-20.3	-0.1	-11.3	-6.8	/	/
COc1ccc(-c2cc(C(=O)O)c3c(C)nn(-c4ccccn4)c3n2)cc1	-1.2	4.8	-0.7	-11.9	33.0	/	/
O=C(O)CN1C(=O)/C(=C\c2cc(Br)ccc2OCc2ccc(Cl)cc2)SC1=S	0.7	38.9*	1.1	15.3	36.4	67.1*	59.2*
CCOC(=O)N1CCN(C(=O)c2cc3c(=O)n(C)c4ccccc4c3n2C)CC1	3.6	0.1	-3.6	-28.9	3.5	/	/
CC(C)c1ccc(NC(=O)c2ccccc2NC(=O)C2CCCCC2C(=O)O)cc1 (stereo not given)	-0.2	44.9*	2.5	-49.0	2.5	48.3*	-51.6
